In ChEMBL document CHEMBL1125426, “Muscarinic receptor subtype specificity of (N,N-dialkylamino)alkyl 2-cyclohexyl-2-phenylpropionates: cylexphenes (cyclohexyl-substituted aprophen analogues)” (J Med Chem, 1992):

Key:
[1] = biological target: T1, Muscarinic acetylcholine receptor M1 (Homo sapiens, UniProt P11229); experiment: Antimuscarinic potency and subset specificity was characterised by its inhibition of the [3H]NMS Binding to Muscarinic acetylcholine receptor M1 subtype
T1 sequence (P11229 whole entry): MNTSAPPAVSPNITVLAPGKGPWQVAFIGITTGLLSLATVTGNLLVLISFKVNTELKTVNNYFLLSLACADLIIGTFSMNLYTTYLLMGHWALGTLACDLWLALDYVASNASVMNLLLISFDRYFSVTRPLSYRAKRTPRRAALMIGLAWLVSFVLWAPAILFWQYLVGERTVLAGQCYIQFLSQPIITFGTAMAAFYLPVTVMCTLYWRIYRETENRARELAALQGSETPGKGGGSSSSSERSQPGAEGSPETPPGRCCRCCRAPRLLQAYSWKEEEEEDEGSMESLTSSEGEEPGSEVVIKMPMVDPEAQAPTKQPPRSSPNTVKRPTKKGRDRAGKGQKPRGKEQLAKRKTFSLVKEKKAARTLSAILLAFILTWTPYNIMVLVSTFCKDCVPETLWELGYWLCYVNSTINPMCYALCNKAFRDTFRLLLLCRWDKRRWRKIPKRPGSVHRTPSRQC
Method in brief: (§1)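 Membranes, by hypotonic lysis (2 mM Tris-HCl pH 7.2, 1 mM EDTA) and 50000g spins, from A9 L cells stably carrying cloned brain m1 or m3, heart (M2) or NG108-15 cells (M4). 150-300 µg protein incubated 60 min at 37 °C in PBS pH 7.2 with 0.5 nM [3H]NMS and varied compound levels. Filtration and scintillation counting. Nonspecific binding taken with 1 µM atropine. Ki from LIGAND with KD 235 (m1), 426 (M2), 164 (m3), 144 (M4) pM. Three to six experiments.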

[2] = biological target: T2, Muscarinic acetylcholine receptor M2 (Homo sapiens, UniProt P08172); experiment: Antimuscarinic potency and subset specificity was characterised by its inhibition of the [3H]NMS Binding to Muscarinic acetylcholine receptor M2 subtype; method in brief: as §1
T2 sequence (P08172 whole entry): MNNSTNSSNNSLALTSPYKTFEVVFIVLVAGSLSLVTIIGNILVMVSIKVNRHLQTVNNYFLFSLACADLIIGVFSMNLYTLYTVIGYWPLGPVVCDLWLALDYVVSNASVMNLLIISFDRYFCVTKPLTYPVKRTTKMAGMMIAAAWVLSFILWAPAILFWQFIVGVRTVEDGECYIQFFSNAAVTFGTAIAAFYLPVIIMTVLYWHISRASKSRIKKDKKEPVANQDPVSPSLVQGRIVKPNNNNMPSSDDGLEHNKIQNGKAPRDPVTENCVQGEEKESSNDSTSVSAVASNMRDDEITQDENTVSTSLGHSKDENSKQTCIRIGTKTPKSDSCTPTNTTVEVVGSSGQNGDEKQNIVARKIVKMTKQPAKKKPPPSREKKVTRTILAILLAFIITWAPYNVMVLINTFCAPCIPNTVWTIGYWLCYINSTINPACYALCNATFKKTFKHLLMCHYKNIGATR

[3] = biological target: T3, Muscarinic acetylcholine receptor M3 (Homo sapiens, UniProt P20309); experiment: Antimuscarinic potency and subset specificity was characterised by its inhibition of the [3H]NMS Binding to Muscarinic acetylcholine receptor M3 subtype
Method in brief: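 Membranes from A9 L cells stably transfected with cloned m3 receptor (brain library), lysed in 2 mM Tris-HCl pH 7.2/1 mM EDTA, centrifuged 50000g. 150-300 µg protein incubated 60 min, 37 °C with 0.5 nM [3H]NMS plus varied compound concentrations in PBS pH 7.2; filtration, scintillation counting. Nonspecific binding: 1 µM atropine. Ki via LIGAND using KD 164 pM; mean of 3-6 experiments ± SD.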

[4] = biological target: T4, Muscarinic acetylcholine receptor M4 (Homo sapiens, UniProt P08173); experiment: Antimuscarinic potency and subset specificity was characterised by its inhibition of the [3H]NMS Binding to Muscarinic acetylcholine receptor M4 subtype; method in brief: as §1
T4 sequence (P08173 whole entry): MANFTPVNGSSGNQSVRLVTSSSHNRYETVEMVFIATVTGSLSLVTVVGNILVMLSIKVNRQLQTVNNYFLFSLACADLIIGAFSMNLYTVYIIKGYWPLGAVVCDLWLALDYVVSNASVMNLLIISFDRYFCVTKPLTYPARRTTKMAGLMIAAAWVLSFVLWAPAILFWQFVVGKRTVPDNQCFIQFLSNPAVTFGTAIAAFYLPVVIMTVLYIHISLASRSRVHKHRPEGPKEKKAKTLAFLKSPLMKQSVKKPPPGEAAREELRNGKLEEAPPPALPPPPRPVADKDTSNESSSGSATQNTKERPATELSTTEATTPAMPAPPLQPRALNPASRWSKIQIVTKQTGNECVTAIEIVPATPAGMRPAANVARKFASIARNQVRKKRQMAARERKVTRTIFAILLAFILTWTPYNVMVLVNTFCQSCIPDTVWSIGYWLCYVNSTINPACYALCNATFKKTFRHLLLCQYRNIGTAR

[5] = Selectivity ratio relative to atropine is [(atropine IC50 value for pancreas)/(compound IC50 value for pancreas)] / [(atropine KB value for ileum) /(compound KB value for ileum)]; format: tissue-based
Method in brief: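 Rat pancreatic acini from male Sprague-Dawley rats, collagenase digested, exposed to 10^-5 M carbachol with varied compound levels. […] Ileum KB comes from Schild plots on male guinea pig distal ileum at 37 °C, ACh-induced isometric contraction, compound added 30 s before ACh. Ratio as printed, referenced to atropine.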

[6] = biological target: Muscarinic acetylcholine receptor M1 and M3 (Homo sapiens) (UniProt P20309+P11229); experiment: Selectivity index is defined as the ratio of Ki value for m1 receptor / Ki value for m3 receptor; format: protein assay
[7] = Selectivity index is defined as the ratio of Ki value for m3 receptor / Ki value for M4 receptor
[8] = biological target: T3, Muscarinic acetylcholine receptor M3; experiment: Antimuscarinic potency and subset specificity was characterised by its inhibition of the [3H]NMS Muscarinic acetylcholine receptor M3 subtype; method in brief: as §1
[9] = biological target: T1, Muscarinic acetylcholine receptor M1; experiment: Antimuscarinic potency and subset specificity was characterised by inhibition of the [3H]NMS Binding to Muscarinic acetylcholine receptor M1 subtype; method in brief: as §1
[10] = biological target: T2, Muscarinic acetylcholine receptor M2; experiment: Antimuscarinic potency and subset specificity was characterised by inhibition of the [3H]NMS Binding to Muscarinic acetylcholine receptor M2 subtype; method in brief: as §1

Sequence of Muscarinic acetylcholine receptor M1 and M3 (Homo sapiens) (P20309 whole entry, looked up, one chain of several): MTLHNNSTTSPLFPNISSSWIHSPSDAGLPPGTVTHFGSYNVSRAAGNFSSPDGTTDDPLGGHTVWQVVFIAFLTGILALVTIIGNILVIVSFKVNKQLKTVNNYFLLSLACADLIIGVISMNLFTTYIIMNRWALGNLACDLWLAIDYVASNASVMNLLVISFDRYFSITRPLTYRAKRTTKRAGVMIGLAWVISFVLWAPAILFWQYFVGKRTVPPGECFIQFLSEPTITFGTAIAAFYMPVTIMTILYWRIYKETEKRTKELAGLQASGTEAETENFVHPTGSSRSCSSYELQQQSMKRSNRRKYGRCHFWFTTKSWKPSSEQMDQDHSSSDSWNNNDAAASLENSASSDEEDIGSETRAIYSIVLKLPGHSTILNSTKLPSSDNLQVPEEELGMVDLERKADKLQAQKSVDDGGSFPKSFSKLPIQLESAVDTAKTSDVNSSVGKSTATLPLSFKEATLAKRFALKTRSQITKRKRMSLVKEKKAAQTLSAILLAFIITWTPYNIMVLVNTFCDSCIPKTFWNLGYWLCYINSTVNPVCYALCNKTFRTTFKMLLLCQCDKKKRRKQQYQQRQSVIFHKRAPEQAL
T3 sequence (P20309 whole entry): as the sequence (P20309 whole entry, looked up, one chain of several) above

Ki [3] [nM] | SMILES | Ki [1] [nM] | Ki [2] [nM] | Ki [4] [nM] | Selectivity [5] | Selectivity ratio [6] | Selectivity ratio [7] | Ki [8] [nM] | Ki [9] [nM] | Ki [10] [nM]
160 | CCN(CC)CCCCOC(=O)C(C)(c1ccccc1)C1CCCCC1 (centres undefined) | 111 | 248 | 209 | – | – | – | – | – | –
– | CCN(CC)CCOC(=O)C(C)(c1ccccc1)C1CCCCC1 (centres undefined) | 4 | 23.4 | 18.5 | 16.7 | 2.5 | 1.9 | 9.9 | – | –
178 | CCN(CC)CCCCCOC(=O)C(C)(c1ccccc1)C1CCCCC1 (centres undefined) | 298 | 246 | 173 | 11.5 | 0.6 | 1 | – | – | –
– | CCN(CC)CCOC(=O)C(C)(c1ccccc1)c1ccccc1 [APROFENE] | – | – | 7.4 | – | – | – | – | 2.1 | 9.3
31.2 | CN(C)CCCCOC(=O)C(C)(c1ccccc1)C1CCCCC1 (centres undefined) | 40.7 | 258 | 65.6 | – | – | – | – | – | –

SMILES | Ki [3] [nM] | Ki [1] [nM] | Ki [2] [nM] | Ki [4] [nM] | Selectivity [5] | Selectivity ratio [6] | Selectivity ratio [7] | Ki [8] [nM] | Ki [9] [nM] | Ki [10] [nM]
CCN(CC)CCCOC(=O)C(C)(c1ccccc1)C1CCCCC1 (centres undefined) | 4 | 2.9 | 19.7 | 4.6 | 19.1 | 1.4 | 1.2 | – | – | –
CN(C)CCCOC(=O)C(C)(c1ccccc1)C1CCCCC1 (centres undefined) | 1.7 | 1.9 | 26.9 | 1.5 | 30.8 | 0.9 | 0.9 | – | – | –
